ChEMBL document CHEMBL1795318, “Development of tetrahydroisoquinoline-based hydroxamic acid derivatives: potent histone deacetylase inhibitors with marked in vitro and in vivo antitumor activities” (J Med Chem, 2011)
The source made the active and inactive calls. No cut-off for these calls is given here.

Key:
Histone deacetylase 8 = target: T1, Histone deacetylase 8 (Homo sapiens, UniProt Q9BY41); experiment: Inhibition of HDAC8 after 30 mins by fluorescence microplate reader
T1 sequence (Q9BY41 whole entry): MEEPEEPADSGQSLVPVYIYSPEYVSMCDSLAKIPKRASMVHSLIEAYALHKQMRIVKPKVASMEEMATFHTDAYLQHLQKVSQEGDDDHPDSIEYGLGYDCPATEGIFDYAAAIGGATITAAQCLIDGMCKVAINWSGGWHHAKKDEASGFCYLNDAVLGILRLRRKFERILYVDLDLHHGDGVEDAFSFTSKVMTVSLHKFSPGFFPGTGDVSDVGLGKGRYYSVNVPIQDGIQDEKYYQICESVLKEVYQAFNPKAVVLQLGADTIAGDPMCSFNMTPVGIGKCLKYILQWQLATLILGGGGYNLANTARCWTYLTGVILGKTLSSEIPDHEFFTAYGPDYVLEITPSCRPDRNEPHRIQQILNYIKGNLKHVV
Procedure, shortened: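 HDAC8 mixed with compound at various concentrations, fluorogenic substrate added, 37 °C for 30 min; stopped with developer containing trypsin and TSA. Fluorescence read after 20 min (ex 390/em 460 nm); inhibition relative to control wells, IC50 by regression of concentration/inhibition data; mean ± SD of at least three determinations.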

NB-4 = experiment: Cytotoxicity against human NB4 cells after 48 hrs by MTT assay; assay type: functional, cell-based; settings: NB-4, 48 h
K562 = experiment: Cytotoxicity against human K562 cells after 48 hrs by MTT assay; assay type: functional, cell-based; settings: K562, 48 h
Histone deacetylase = experiment: Inhibition of HDAC in human HeLa cell nuclear extract after 30 mins by fluorescence microplate reader; assay type: protein assay
HeLa = experiment: Cytotoxicity against human HeLa cells after 48 hrs by MTT assay; assay type: functional, cell-based
[1] = target: T2, Protein deacetylase HDAC6 (Homo sapiens, UniProt Q9UBN7); experiment: Inhibition of HDAC6 in human HeLa cell nuclear extract after 30 mins by fluorescence microplate reader
T2 sequence (Q9UBN7 whole entry): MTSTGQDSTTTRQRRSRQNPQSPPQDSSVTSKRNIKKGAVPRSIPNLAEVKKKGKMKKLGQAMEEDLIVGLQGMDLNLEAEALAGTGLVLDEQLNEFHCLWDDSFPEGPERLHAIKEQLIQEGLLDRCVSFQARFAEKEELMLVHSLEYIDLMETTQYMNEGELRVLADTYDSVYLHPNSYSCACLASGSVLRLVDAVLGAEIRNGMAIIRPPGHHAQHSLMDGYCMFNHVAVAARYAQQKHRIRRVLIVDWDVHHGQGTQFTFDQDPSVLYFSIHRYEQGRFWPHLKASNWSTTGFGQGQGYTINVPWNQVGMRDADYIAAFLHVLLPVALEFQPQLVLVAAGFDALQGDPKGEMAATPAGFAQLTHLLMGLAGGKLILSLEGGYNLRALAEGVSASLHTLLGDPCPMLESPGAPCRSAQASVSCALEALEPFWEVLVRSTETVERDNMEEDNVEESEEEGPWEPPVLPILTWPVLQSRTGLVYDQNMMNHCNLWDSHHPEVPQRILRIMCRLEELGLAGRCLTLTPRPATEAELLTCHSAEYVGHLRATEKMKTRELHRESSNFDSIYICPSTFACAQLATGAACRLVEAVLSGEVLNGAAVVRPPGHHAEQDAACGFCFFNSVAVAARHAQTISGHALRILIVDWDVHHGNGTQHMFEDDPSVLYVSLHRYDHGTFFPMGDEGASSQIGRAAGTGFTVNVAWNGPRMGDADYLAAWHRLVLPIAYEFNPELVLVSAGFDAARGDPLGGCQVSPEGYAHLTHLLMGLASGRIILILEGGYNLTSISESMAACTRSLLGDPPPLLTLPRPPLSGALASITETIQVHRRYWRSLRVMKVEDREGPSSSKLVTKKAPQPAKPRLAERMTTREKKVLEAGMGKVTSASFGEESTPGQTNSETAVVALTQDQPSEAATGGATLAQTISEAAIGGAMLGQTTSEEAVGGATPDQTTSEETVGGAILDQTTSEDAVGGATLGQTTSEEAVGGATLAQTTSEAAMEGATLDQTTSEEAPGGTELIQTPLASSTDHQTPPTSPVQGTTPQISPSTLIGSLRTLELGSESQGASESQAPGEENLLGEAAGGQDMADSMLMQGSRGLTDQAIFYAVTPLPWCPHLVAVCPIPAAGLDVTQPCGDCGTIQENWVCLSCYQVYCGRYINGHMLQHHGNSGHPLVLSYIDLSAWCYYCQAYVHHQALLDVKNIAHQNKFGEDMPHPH

MDA-MB-231 [2] = experiment: Antitumor activity against human MDA-MB-231 cells xenografted in athymic nude mouse assessed as tumor growth delay at 90 mg/kg, ip qd for 21 days; assay type: functional, organism-based; design: dose 90 mg/kg
HL-60 = experiment: Cytotoxicity against human HL60 cells after 48 hrs by MTT assay; assay type: functional, cell-based; settings: HL-60, 48 h
MDA-MB-231 [3] = experiment: Cytotoxicity against human MDA-MB-231 cells after 48 hrs by MTT assay; assay type: functional, cell-based; settings: MDA-MB-231, 48 h
MDA-MB-231 [4] = experiment: Antitumor activity against human MDA-MB-231 cells xenografted in athymic nude mouse assessed as tumor growth inhibition at 90 mg/kg, ip qd for 21 days; assay type: functional; settings: route intraperitoneal
A549 = experiment: Cytotoxicity against human A549 cells after 48 hrs by MTT assay; assay type: functional, cell-based; settings: A549, 48 h
Procedure, shortened: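 Cells kept in RPMI1640 with 10% FBS, 37 °C, 5% CO₂; seeded day before dosing, grown ≥4 h, treated with a concentration series for 48 h. MTT 0.5% solution added, 4 h further; formazan dissolved in DMSO 15 min, absorbance at 570 nm. Mean of three experiments.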

MDA-MB-231 [5] = experiment: Cell cycle arrest in human MDA-MB-231 cells assessed as accumulation at G1 phase at 0.5 uM after 48 hrs by flow cytometry analysis; assay type: functional, cell-based
MDA-MB-231 [6] = experiment: Cell cycle arrest in human MDA-MB-231 cells assessed as accumulation at G2 phase at 2 to 5 uM after 48 hrs by flow cytometry analysis; assay type: functional, cell-based
[7] = Cytotoxicity against human ES2 cells after 48 hrs by MTT assay; assay type: functional, cell-based; settings: ES-2, 48 h

`COc1ccc(NC(=O)[C@@H]2Cc3ccc(OCC(=O)NO)cc3CN2C(=O)[C@H](Cc2ccc(O)cc2)NC(=O)OC(C)(C)C)cc1` showed an IC50 (Histone deacetylase 8) of 175 nM.

Compound `CC[C@H](C)[C@H](NC(=O)[C@@H](NC(=O)OC(C)(C)C)C(C)C)C(=O)N1Cc2cc(OCC(=O)NO)ccc2C[C@H]1C(=O)Nc1ccc(OC)cc1` has an IC50 (NB-4) of 63300 nM, an IC50 (K562) of 2780 nM and an IC50 (Histone deacetylase) of 128 nM. For the same compound, the IC50 (HeLa) was 167000 nM, the IC50 (Histone deacetylase 8) was 201 nM and the IC50 [1] was 116 nM.

Work on `CC[C@H](C)[C@H](NC(=O)C1CCN(C(=O)OC(C)(C)C)CC1)C(=O)N1Cc2cc(OCC(=O)NO)ccc2C[C@H]1C(=O)Nc1ccc(OC)cc1` yielded an IC50 (NB-4) of 68200 nM, an IC50 (K562) of 12300 nM and an IC50 (Histone deacetylase) of 214 nM. For the same compound, the IC50 (HeLa) was > 200000 nM, the IC50 (Histone deacetylase 8) was 147 nM and the IC50 [1] was 164 nM.

For `COc1ccc(NC(=O)[C@@H]2Cc3ccc(OCC(=O)NO)cc3CN2C(=O)[C@@H](N)Cc2ccc(O)cc2)cc1`, the IC50 (Histone deacetylase 8) was 634 nM.

Compound `COc1ccc(NC(=O)[C@@H]2Cc3ccc(OCC(=O)NO)cc3CN2C(=O)[C@H](C)N)cc1` has an IC50 (Histone deacetylase 8) of 1280 nM.

`COc1ccc(NC(=O)[C@@H]2Cc3ccc(OCC(=O)NO)cc3CN2CCCc2ccccc2)cc1` gave an IC50 (Histone deacetylase 8) of 1720 nM.

For `CC[C@H](C)[C@@H](CN1Cc2cc(OCC(=O)NO)ccc2C[C@H]1C(=O)Nc1ccc(OC)cc1)NC(=O)CC(C)(C)C`, the IC50 (NB-4) was 5570 nM, the Activity (MDA-MB-231 [2]) was “Active” and the IC50 (K562) was 10000 nM. It also gave an IC50 (Histone deacetylase) of 297 nM, an IC50 (HeLa) of 63500 nM and an IC50 (Histone deacetylase 8) of 333 nM. The IC50 [1] was 158 nM, the IC50 (HL-60) was 25700 nM and the IC50 (MDA-MB-231 [3]) was 2540 nM. For the same compound, the T/C (MDA-MB-231 [4]) was 87%.

For `COc1ccc(NC(=O)[C@@H]2Cc3ccc(OCC(=O)NO)cc3CN2C(=O)Cc2ccccc2)cc1`, the IC50 (Histone deacetylase 8) was 141 nM, the IC50 (A549) was 117000 nM and the IC50 (MDA-MB-231 [3]) was 4450 nM.

Work on `COc1ccc(NC(=O)[C@@H]2Cc3ccc(OCC(=O)NO)cc3CN2C(=O)[C@H](CC(C)C)NC(=O)OC(C)(C)C)cc1` yielded an IC50 (Histone deacetylase 8) of 163 nM.

Work on `COc1ccc(NC(=O)[C@@H]2Cc3ccc(OCC(=O)NO)cc3CN2C(=O)[C@@H](N)C(C)C)cc1` yielded an IC50 (Histone deacetylase 8) of 1020 nM.

Compound `COc1ccc(NC(=O)[C@@H]2Cc3ccc(OCC(=O)NO)cc3CN2C(=O)[C@@H]2CCCN2C(=O)OC(C)(C)C)cc1` has an IC50 (Histone deacetylase 8) of 212 nM.

For `COc1ccc(NC(=O)[C@@H]2Cc3ccc(OCC(=O)NO)cc3CN2C(=O)CN)cc1`, the IC50 (Histone deacetylase 8) was 2140 nM.

Compound `O=C(COc1ccc2c(c1)CN(C(=O)CCc1ccccc1)[C@H](C(=O)NCCc1ccccc1)C2)NO` has an IC50 (Histone deacetylase 8) of 692 nM.

For `CC[C@H](C)[C@@H](CN1Cc2cc(OCC(=O)NO)ccc2C[C@H]1C(=O)Nc1ccc(OC)cc1)NC(=O)OC(C)(C)C`, the Activity (MDA-MB-231 [5]) was “Active”, the IC50 (NB-4) was 3870 nM and the Activity (MDA-MB-231 [2]) was “Active”. The IC50 (K562) was 7000 nM, the Activity (MDA-MB-231 [6]) was “Active” and the IC50 (Histone deacetylase) was 447 nM. It also gave an IC50 (HeLa) of 29200 nM, an IC50 (Histone deacetylase 8) of 263 nM and an IC50 [1] of 94 nM. For the same compound, the IC50 (HL-60) was 42700 nM, the IC50 [7] was 7200 nM and the IC50 (MDA-MB-231 [3]) was 2200 nM. For the same compound, the T/C (MDA-MB-231 [4]) was 47%.

Work on `COc1ccc(NC(=O)[C@@H]2Cc3ccc(OCC(=O)NO)cc3CN2C(=O)CCCc2ccccc2)cc1` yielded an IC50 (Histone deacetylase 8) of 114 nM, an IC50 (A549) of 3580 nM and an IC50 (MDA-MB-231 [3]) of 2770 nM.

Compound `COc1ccc(NC(=O)[C@@H]2Cc3ccc(OCC(=O)NO)cc3CN2C(=O)[C@@H](NC(=O)OC(C)(C)C)C(C)C)cc1` has an IC50 (Histone deacetylase 8) of 104 nM, an IC50 (A549) of 840 nM and an IC50 (MDA-MB-231 [3]) of 1580 nM.
